Measured values published in BindingDB's records for doi:10.1016/j.bmc.2008.08.048 (National Institute of Diabetes and Digestive and Kidney …, 2008).

Biological target: Transient receptor potential cation channel subfamily V member 1 (Rattus norvegicus, UniProt O35433)
Assay: Agonist-enhancing activity at TRPV1 receptor in E15 rat primary dorsal root ganglion cells assessed as capsaicin-induced 45Ca2+ influx by microplate liquid scintillation counter
Method in brief: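 E15 rat DRG cultures grown 5–6 days at 35°C. Uptake with capsaicin ~0.5 µM, 10 min at 20°C, 0.5 µCi/well 45Ca2+ in Tris-HBSS pH 7.5. Compound up to 50 µM, 0.2% DMSO, from 25 mM stocks. Counts normalized to in-plate capsaicin-only wells (100%, 4 wells). Variable-slope sigmoid fit gave EC50, Hill slope and ΔEmax.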

Sequence of Transient receptor potential cation channel subfamily V member 1 (O35433 whole entry): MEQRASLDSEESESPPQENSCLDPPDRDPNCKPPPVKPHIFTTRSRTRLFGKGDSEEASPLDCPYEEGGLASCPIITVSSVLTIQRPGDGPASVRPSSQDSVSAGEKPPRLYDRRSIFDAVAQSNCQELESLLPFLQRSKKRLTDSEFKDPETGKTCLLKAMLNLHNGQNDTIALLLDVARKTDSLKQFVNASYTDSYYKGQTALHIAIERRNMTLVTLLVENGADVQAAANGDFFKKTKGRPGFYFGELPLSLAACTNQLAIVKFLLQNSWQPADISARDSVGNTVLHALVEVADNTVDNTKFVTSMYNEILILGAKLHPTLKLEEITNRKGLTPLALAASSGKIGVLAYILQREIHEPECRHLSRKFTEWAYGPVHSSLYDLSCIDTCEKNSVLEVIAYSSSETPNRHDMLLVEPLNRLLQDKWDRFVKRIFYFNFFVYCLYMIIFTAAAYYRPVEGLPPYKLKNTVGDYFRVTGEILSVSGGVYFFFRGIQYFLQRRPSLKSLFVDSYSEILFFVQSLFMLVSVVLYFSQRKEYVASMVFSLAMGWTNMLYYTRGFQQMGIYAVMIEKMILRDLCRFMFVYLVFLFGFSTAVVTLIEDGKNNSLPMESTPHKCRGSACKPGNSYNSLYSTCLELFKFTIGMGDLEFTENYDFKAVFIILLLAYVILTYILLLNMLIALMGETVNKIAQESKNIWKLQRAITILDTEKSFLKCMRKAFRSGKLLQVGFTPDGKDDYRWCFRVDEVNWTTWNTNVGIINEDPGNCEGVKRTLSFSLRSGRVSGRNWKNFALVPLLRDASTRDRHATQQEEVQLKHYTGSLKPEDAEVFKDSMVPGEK

CCOC(=O)C1=C(c2cccc(Cl)c2)N=C(C)C(C(=O)OCC)C1CC (single isomer, unassigned; (+)) [3,5-diethyl-2-methyl-4-ethyl-6-(3-chlorophenyl)-1,4-(+)-dihydropyridine-3,5-dicarboxylate]
EC50: 17 µM
